{"source": "paper PMC3129651", "about": "(Pharmaceutical research, 2010)", "key": {"[1]": {"system": "suspended rat hepatocytes", "test": "Preliminary uptake time course in suspended rat hepatocytes sampling over 60min"}, "[2]": {"system": "WT rat sandwich-cultured hepatocytes", "test": "20-min efflux study in day 4 WT rat sandwich-cultured hepatocytes", "format": "in vitro ADME", "in_short": "(§1)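 Male Wistar WT or Mrp2-deficient TR⁻ rat hepatocytes were seeded on collagen I 6-well plates (~1.5 × 10^6 cells/well TR, 1.75 × 10^6 WT), overlaid with Matrigel and used on day 4. They were preloaded for 20 min at 37°C with 99mTc probe (5 μCi/mL) in standard HBSS. Efflux then ran 20 min at 37°C in standard (basolateral) or Ca2+-free HBSS (basolateral + canalicular), with 100 μM MK571, 20 μM GF120918 or 0.6% DMSO. Decay-corrected gamma counts of medium and lysate were taken, and efflux was expressed as % of preloaded mass. n=4 WT, 3 TR livers, triplicate.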"}, "[3]": {"system": "WT sandwich-cultured rat hepatocytes", "test": "10-min accumulation study", "format": "in vitro ADME", "settings": "2μM GF120918; siNT- and siBcrp-infected rat SCH"}, "[4]": {"system": "human sandwich-cultured hepatocytes", "test": "20-min efflux study in day 7 human sandwich-cultured hepatocytes", "format": "in vitro ADME"}, "[5]": {"system": "suspended human hepatocytes", "format": "in vitro ADME", "settings": "99mTc-MEB 5μCi/mL, 20μM rifamycin SV, 200μM clonidine, 10μM desipramine, 5μM decynium 22, 10μM ketoprofen"}, "OCT [6]": {"system": "OCT", "test": "Initial uptake of 14C-TEA in suspended human hepatocytes with inhibitors", "format": "in vitro ADME", "settings": "14C-TEA 20μM, 5μM decynium 22"}, "[7]": {"system": "suspended WT rat hepatocytes", "format": "in vitro ADME", "settings": "99mTc-MEB 5μCi/mL, 20μM rifamycin SV, 20μM glycyrrhizic acid, 200μM clonidine, 10μM desipramine, 5μM decynium 22, 10μM ketoprofen"}, "[8]": {"system": "suspended rat hepatocytes"}, "Oct [9]": {"system": "Oct", "format": "in vitro ADME", "settings": "suspended rat hepatocytes, 14C-TEA 20μM, 20μM glycyrrhizic acid; for initial 14C-TEA uptake in the presence of inhibitor: 200μM clonidine, 10μM desipramine"}, "Oatp [10]": {"system": "Oatp", "format": "in vitro ADME", "settings": "suspended WT rat hepatocytes; 3H-E217G 1μM; inhibitor 20μM"}, "[11]": {"settings": "cited from earlier work"}, "[12]": {"settings": "rats, 0.25 mCi dose, 30 min after intravenous administration; cited from earlier work"}, "[13]": {"system": "TR^− rat sandwich-cultured hepatocytes", "format": "in vitro ADME", "in_short": "as §1"}, "OATP1B3": {"system": "OATP1B3", "settings": "inhibition of OATP1B3; cited from earlier work"}, "Oat2": {"biological_target": "T1, Oat2 (Rattus norvegicus, UniProt Q5RLM2)", "T1 sequence (Q5RLM2 1-535)": "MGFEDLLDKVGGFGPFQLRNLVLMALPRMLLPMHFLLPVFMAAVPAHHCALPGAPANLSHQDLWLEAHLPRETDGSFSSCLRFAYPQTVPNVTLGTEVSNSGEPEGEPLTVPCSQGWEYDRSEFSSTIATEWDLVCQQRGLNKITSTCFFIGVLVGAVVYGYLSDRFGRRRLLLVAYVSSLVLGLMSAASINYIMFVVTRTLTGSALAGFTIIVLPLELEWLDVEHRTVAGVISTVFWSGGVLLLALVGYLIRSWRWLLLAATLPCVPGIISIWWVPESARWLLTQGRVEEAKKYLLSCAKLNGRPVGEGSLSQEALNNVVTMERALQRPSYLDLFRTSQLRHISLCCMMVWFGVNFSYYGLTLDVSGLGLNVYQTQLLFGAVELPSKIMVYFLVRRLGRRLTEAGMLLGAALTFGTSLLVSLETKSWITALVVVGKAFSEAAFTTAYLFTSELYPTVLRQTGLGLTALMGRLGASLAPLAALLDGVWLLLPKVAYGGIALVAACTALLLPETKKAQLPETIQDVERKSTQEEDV", "test": "3H-PAH uptake over 60 min in freshly isolated rat hepatocytes", "format": "in vitro ADME", "settings": "50μM MK571 in the incubation medium"}, "OATP [14]": {"system": "OATP", "test": "Initial uptake of 3H-E217G in suspended human hepatocytes with inhibitors", "format": "in vitro ADME", "settings": "3H-E217G 1μM, 20μM rifamycin SV"}, "[15]": {"settings": "control WT rat SCH, 5μCi/mL, 20min preload"}, "[16]": {"settings": "TR- rat SCH, 5μCi/mL, 20min preload"}, "[17]": {"settings": "human SCH, control, 5μCi/mL, 20min preload"}}, "note": "Entries after “also recorded” stand apart in the source; their conditions may differ. Counter-ions that a name gives are not always drawn. Like-named read-outs stand apart in the source and are kept apart here.", "data": [{"compound": "CC[N+](CC)(CC)CC", "note": "[^14C-TEA, tetraethylammonium]", "values": [{"measurement": "linear range of uptake", "setting": "[1]", "value": 5, "unit": "min"}]}, {"compound": "COc1cc2c(cc1OC)CN(CCc1ccc(NC(=O)c3cccc4c(=O)c5cccc(OC)c5[nH]c34)cc1)CC2", "note": "[GF120918, N-(4-[2-(1,2,3,4-tetrahydro-6,7-dimethoxy-2-isoquinolinyl)ethyl]-phenyl)-9,10-dihydro-5-methoxy-9-oxo-4-acridine carboxamide]", "values": [{"measurement": "decrease of 99mTc-MIBI basolateral efflux", "setting": "[2]; rat SCH, GF120918 20μM", "value": "~ 2.3 fold"}, {"measurement": "decrease of 99mTc-MIBI canalicular efflux", "setting": "[2]; rat SCH, GF120918 20μM", "value": 1.5, "unit": "fold"}, {"measurement": "effect on 99mTc-MIBI BEI and in vitro Clbiliary (biliary excretion)", "setting": "[3]", "value": "ablated; also recorded: inhibited completely"}, {"measurement": "increase in hepatocellular accumulation (cells only) of 99mTc-MIBI", "setting": "[3]", "value": "~ 2 fold"}, {"measurement": "decrease of 99mTc-MIBI basolateral efflux", "setting": "[4]; human SCH, GF120918 20μM", "value": "~ 2.9 fold"}, {"measurement": "decrease of 99mTc-MIBI canalicular efflux", "setting": "[4]; human SCH, GF120918 20μM", "value": 2.1, "unit": "fold"}]}, {"compound": "CCN1/C(=C/c2ccc3ccccc3[n+]2CC)C=Cc2ccccc21.[I-]", "note": "[decynium 22]", "values": [{"measurement": "initial 99mTc-MEB uptake in the presence of inhibitor", "setting": "[5]", "value": "marginal effects"}, {"measurement": "initial 14C-TEA uptake in the presence of inhibitor", "setting": "OCT [6]", "value": "54.2 % of control"}, {"measurement": "initial 99mTc-MEB uptake in the presence of inhibitor", "setting": "[7]", "value": "marginal effects"}]}, {"compound": "C[C@]12CC[C@@H]3c4ccc(O)cc4CC[C@H]3[C@@H]1CC[C@@H]2O[C@@H]1O[C@H](C(=O)O)[C@@H](O)[C@H](O)[C@H]1O", "note": "[^3H-E217G, Estradiol-17-β-D-glucuronide]", "values": [{"measurement": "linear range of uptake", "setting": "[8]", "value": 2.5, "unit": "min"}]}, {"compound": "CC1(C)[C@@H](O[C@H]2O[C@H](C(=O)O)[C@@H](O)[C@H](O)[C@H]2O[C@@H]2O[C@H](C(=O)O)[C@@H](O)[C@H](O)[C@H]2O)CC[C@]2(C)[C@H]3C(=O)C=C4[C@@H]5C[C@@](C)(C(=O)O)CC[C@]5(C)CC[C@@]4(C)[C@]3(C)CC[C@@H]12", "note": "[glycyrrhizic acid]", "values": [{"measurement": "reduction of 14C-TEA uptake compared to control", "setting": "Oct [9]", "value": 62.1, "unit": "%"}, {"measurement": "initial 14C-TEA uptake in the presence of inhibitor", "setting": "Oct [9]", "value": "37.9 % of control"}, {"measurement": "initial 3H-E217G uptake in the presence of inhibitor", "setting": "Oatp [10]", "value": "23.8 % of control"}, {"measurement": "initial 99mTc-MEB uptake in the presence of inhibitor", "setting": "[7]", "value": "39.5 % of control"}]}, {"compound": "Clc1cccc(Cl)c1N=C1NCCN1", "note": "[clonidine]", "values": [{"measurement": "initial 99mTc-MEB uptake in the presence of inhibitor", "setting": "[5]", "value": "marginal effects"}, {"measurement": "initial 14C-TEA uptake in the presence of inhibitor", "setting": "Oct [9]", "value": "23.7 % of control"}, {"measurement": "initial 99mTc-MEB uptake in the presence of inhibitor", "setting": "[7]", "value": "marginal effects"}]}, {"compound": "Cc1cc(C)c(NC(=O)CN(CC(=O)[O-])CC(=O)[O-])c(C)c1Br.Cc1cc(C)c(NC(=O)CN(CC(=O)[O-])CC(=O)[O-])c(C)c1Br.[99Tc+4]", "note": "[^99mTc-MEB, ^99mTechnetium-mebrofenin]", "values": [{"measurement": "basolateral efflux over 20 min", "setting": "[2]; [15]", "value": "25.0±6.7 % of total preloaded mass"}, {"measurement": "canalicular efflux over 20 min", "setting": "[2]; [15]", "value": "15.3±5.7 % of total preloaded mass"}, {"measurement": "hepatocellular content in cell lysate at the end of the 20-min efflux experiment, Rat Inhibitor", "setting": "[2]; day 4 WT rat SCH, Inhibitor = 100μM MK571 for 99mTc-MEB and 20μM GF120918 for 99mTc-MIBI", "value": "63.4 ± 4.8% of the total substrate mass preloaded"}, {"measurement": "fraction of basolateral efflux", "setting": "[2]; rat SCH", "value": "62.0 % of total efflux"}, {"measurement": "fraction of canalicular efflux", "setting": "[2]; rat SCH", "value": "38.0 % of total efflux"}, {"measurement": "total efflux", "setting": "[2]; rat SCH, 20-min efflux study design", "value": "40.3±5.4", "unit": "%"}, {"measurement": "dose recovered in bile", "setting": "[11]; 2.3mCi dose intravenously, healthy human subjects, within 180 min", "value": "~ 84%"}, {"measurement": "dose recovered in urine", "setting": "[11]; after 24 hours in humans", "value": "~ 1.5 % of the dose"}, {"measurement": "dose taken up by the liver", "setting": "[11]; humans", "value": "More than 98%"}, {"measurement": "hepatic excretion half-life", "setting": "[11]; humans", "value": 16, "unit": "min"}, {"measurement": "dose recovered in the liver", "setting": "[12]", "value": "~ 95%"}, {"measurement": "basolateral efflux over 20 min", "setting": "[13]; [16]", "value": "31.8±6.2 % of total preloaded mass"}, {"measurement": "canalicular efflux over 20 min", "setting": "[13]; [16]", "value": "negligible; also recorded: completely ablated"}, {"measurement": "hepatocellular content in cell lysate at the end of the 20-min efflux experiment, Rat TR-", "setting": "[13]; day 4 TR- rat SCH, n=3", "value": "78.8 ± 13.2% of the total substrate mass preloaded"}, {"measurement": "canalicular efflux, human compared to rat SCH", "setting": "[4]; 20-min efflux", "value": "~ 3 fold"}, {"measurement": "hepatocellular content in cell lysate at the end of the 20-min efflux experiment, Human Inhibitor", "setting": "[4]; day 7 human SCH, Inhibitor = 100μM MK571 for 99mTc-MEB and 20μM GF120918 for 99mTc-MIBI", "value": "27.7 ± 0.4% of the total substrate mass preloaded"}, {"measurement": "fraction of basolateral efflux", "setting": "[4]; human SCH", "value": "26.7 % of total efflux"}, {"measurement": "fraction of canalicular efflux", "setting": "[4]; human SCH", "value": "73.3 % of total efflux"}, {"measurement": "total efflux", "setting": "[4]; human SCH, 20-min efflux study design", "value": "62.4±8.0", "unit": "%"}, {"measurement": "basolateral efflux over 20 min", "setting": "[4]; [17]", "value": "16.7±0.6 % of total preloaded mass"}, {"measurement": "canalicular efflux over 20 min", "setting": "[4]; [17]", "value": "45.8±8.6 % of total preloaded mass"}, {"measurement": "linear range of uptake", "setting": "[1]", "value": 1.5, "unit": "min"}]}, {"compound": "CN(C)C(=O)CCSC(SCCC(=O)O)c1cccc(/C=C/c2ccc3ccc(Cl)cc3n2)c1", "note": "(stereo not shown) [MK571, MK-571 sodium salt]", "values": [{"measurement": "Ki", "setting": "OATP1B3", "value": 600, "unit": "nM"}, {"measurement": "effect of inhibitor on 3H-PAH uptake", "setting": "Oat2", "value": "not significantly influenced"}]}, {"compound": "CO[C@H]1/C=C/O[C@@]2(C)Oc3c(C)c(O)c4c(O)c(cc(O)c4c3C2=O)NC(=O)/C(C)=C\\C=C\\[C@H](C)[C@H](O)[C@@H](C)[C@@H](O)[C@@H](C)[C@H](OC(C)=O)[C@@H]1C", "note": "[rifamycin SV]", "values": [{"measurement": "initial 99mTc-MEB uptake in the presence of inhibitor", "setting": "[5]", "value": "35.4 % of control"}, {"measurement": "initial 3H-E217G uptake in the presence of inhibitor", "setting": "OATP [14]", "value": "51.5 % of control"}, {"measurement": "initial 3H-E217G uptake in the presence of inhibitor", "setting": "Oatp [10]", "value": "15.5 % of control"}, {"measurement": "initial 99mTc-MEB uptake in the presence of inhibitor", "setting": "[7]", "value": "20.7 % of control"}]}]}
